Assay results from ChEMBL document CHEMBL1130339, “Structural analogues of the calanolide anti-HIV agents. Modification of the trans-10,11-dimethyldihydropyran-12-ol ring (ring C)” (J Med Chem, 1997).

Key:
[1] = Therapeutic Index (IC50/EC50)
In short: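 Ratio of cytotoxic IC50 in uninfected CEM-SS cells to antiviral EC50 in HIV-1 RF-infected CEM-SS cells, both from 6-day XTT viability readings. Not determined when no EC50 was available.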

CEM-SS [2] = experiment: Concentration required to protect CEM-SS cells from HIV-1 mediated cytopathicity by 50% relative to drug-free controls was determined; assay type: functional, cell-based, Homo sapiens
In short: (§1)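 CEM-SS cells were infected with HIV-1 RF at MOI about 0.12 TCID50/cell for 4 h at 37 °C, then the virus supernatant was removed. Cells at 10^4/well were exposed to compound diluted from DMSO (maximum 100 µM) in triplicate wells. After 6 days at 37 °C, 5% CO2, viability was read with XTT. EC50 = concentration giving 50% protection from viral cytopathicity relative to infected controls.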

CEM-SS [3] = experiment: Antiviral activity against HIV-1 determined by concentration which resulted in cytotoxicity of 50% of CEM-SS cell population relative to drug-free controls; assay type: functional, cell-based; conditions: Homo sapiens
In short: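 Cytotoxicity in uninfected CEM-SS cells (RPMI 1640, 10% heat-inactivated FCS, 25 mM HEPES, antibiotics; 37 °C, 5% CO2). Compounds dissolved in DMSO, diluted in medium, top concentration 100 µM, duplicate wells per concentration. 10^4 cells/well, 6-day incubation, viability by XTT dye. IC50 = concentration reducing cell growth by 50% of uninfected controls.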

[4] = target: Human immunodeficiency virus type 1 reverse transcriptase (Human immunodeficiency virus 1, UniProt Q72547); experiment: Inhibition of HIV-1 reverse transcriptase using a poly(rC):oligo(dG)12-18 template primer
In short: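 HIV-1 reverse transcriptase inhibition was measured with a poly(rC):oligo(dG)12-18 template:primer system.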

CEM-SS [5] = experiment: Concentration required to protect CEM-SS cells from HIV-1 mediated uM; assay type: functional, cell-based, Homo sapiens; in short: as §1

EC50 (CEM-SS [2]; Homo sapiens, CEM-SS) [µM] | EC50 [4] [µM] | EC50 (CEM-SS [5]) | EC50 (CEM-SS [2]; cem-ss) [µM] | Compound | TI [1] [Ratio] | IC50 (CEM-SS [3]) [µM]
– | – | Not Active | – | CCCc1cc(=O)oc2c(C(=O)C(C)(C)C(C)O)c(O)c3c(c12)OC(C)(C)C=C3 (racemic) | – | 37
– | – | Not Active | – | CCCc1cc(=O)oc2c3c(c4c(c12)OC(C)(C)C=C4)O[C@H](C(C)C)[C@@H](C)[C@@H]3O (racemic) | – | 6.5
– | – | Not Active | – | CCCc1cc(=O)oc2c3c(c4c(c12)OC(C)(C)C=C4)O[C@H](C)C(C)(C)[C@@H]3O | – | 20
– | – | Not Active | – | CCCc1cc(=O)oc2c3c(c4c(c12)OC(C)(C)C=C4)O[C@H](C(C)C)[C@H](C)[C@@H]3O (racemic) | – | 6.9
5.7 | 5 | – | – | CCCc1cc(=O)oc2c3c(c4c(c12)OC(C)(C)C=C4)OC(C)(C)[C@H](C)[C@H]3O (racemic) | 3.7 | 21
– | – | Not Active | – | CCCc1cc(=O)oc2c3c(c4c(c12)OC(C)(C)C=C4)O[C@H](C(C)C)[C@@H](C)C3=O (racemic) | – | 21
> 100 | – | – | – | CCCc1cc(=O)oc2c3c(c4c(c12)OC(C)(C)C=C4)OC(C)(C)[C@H](C)[C@@H]3O (racemic) | – | 21
– | – | Not Active | – | CCCc1cc(=O)oc2c3c(c4c(c12)OC(C)(C)C=C4)OC(C)(C)[C@H](C)C3=O (racemic) | – | 2.4
2.4 | 32 | – | – | CCCc1cc(=O)oc2c3c(c4c(c12)OC(C)(C)C=C4)O[C@H](C)C(C)(C)[C@H]3O (racemic) | 6.2 | 15
6.2 | – | – | – | CCCc1cc(=O)oc2c(C(=O)[C@H](C)[C@H](C)O)c(O)c3c(c12)OC(C)(C)C=C3 (racemic) | 3.9 | 24
– | – | Not Active | – | CCCc1cc(=O)oc2c(C(=O)C(C)C(C)(C)O)c(O)c3c(c12)OC(C)(C)C=C3 (racemic) | – | –
– | – | Not Active | – | CCCc1cc(=O)oc2c3c(c4c(c12)OC(C)(C)C=C4)O[C@H](C(C)C)[C@@H](C)[C@H]3O (racemic) | – | 6.5
2.3 | – | – | – | CCCc1cc(=O)oc2c(C(=O)[C@@H](C)[C@H](C)O)c(O)c3c(c12)OC(C)(C)C=C3 (racemic) | 9.6 | 22
– | – | Not Active | – | CCCc1cc(=O)oc2c(C(=O)CC)c(OCC)c3c(c12)OC(C)(C)C=C3 | – | 6.6
– | – | Not Active | – | CCCc1cc(=O)oc2c(C(O)CC)c(OCC)c3c(c12)OC(C)(C)C=C3 (racemic) | – | 16

The next lines start with the molecule.

Compound | EC50 (CEM-SS [2]; Homo sapiens, CEM-SS) [µM] | EC50 [4] [µM] | EC50 (CEM-SS [5]) | EC50 (CEM-SS [2]; cem-ss) [µM] | TI [1] [Ratio] | IC50 (CEM-SS [3]) [µM]
CCCc1cc(=O)oc2c3c(c4c(c12)OC(C)(C)C=C4)O[C@H](C)[C@H](C)C3=O (racemic) | 2.8 | > 100 | – | – | 4.3 | 12
CCCc1cc(=O)oc2c3c(c4c(c12)OC(C)(C)C=C4)O[C@H](C)C(C)(C)C3=O | > 100 | – | – | – | – | 19
CCCc1cc(=O)oc2c3c(c4c(c12)OC(C)(C)C=C4)O[C@H](C)[C@@H](C)C3=O (racemic) | 1.2 | 40 | – | – | 16 | 19
CCCc1cc(=O)oc2c3c(c4c(c12)OC(C)(C)C=C4)O[C@H](C)[C@H](C)[C@@H]3O (racemic) [CALANOLIDE C] | – | – | Not Active | – | – | 18
CCCc1cc(=O)oc2c3c(c4c(c12)OC(C)(C)C=C4)OC[C@H](C)C31OCOCO1 (racemic) | – | – | Not Active | – | – | 6.3
CCCc1cc(=O)oc2c3c(c4c(c12)OC(C)(C)C=C4)O[C@H](CC)[C@@H](C)C3=O (racemic) | > 100 | – | – | – | – | 18
CCCc1cc(=O)oc2c3c(c4c(c12)OC(C)(C)C=C4)O[C@H](CC)[C@@H](C)[C@H]3O (racemic) | 1.7 | 2 | – | – | 8.2 | 14
CCCc1cc(=O)oc2c3c(c4c(c12)OC(C)(C)C=C4)O[C@H](CC)[C@H](C)[C@H]3O (racemic) | – | – | Not Active | – | – | 21
CCCc1cc(=O)oc2c3c(c4c(c12)OC(C)(C)C=C4)O[C@H](CC)[C@@H](C)[C@@H]3O (racemic) | 2 | 3.2 | – | – | 9 | 18
CCCc1cc(=O)oc2c3c(c4c(c12)OC(C)(C)C=C4)OC[C@H](C)[C@H]3O (racemic) | – | – | Not Active | – | – | 22
CCCc1cc(=O)oc2c3c(c4c(c12)OC(C)(C)C=C4)OC[C@H](C)C3=O (racemic) | – | – | Not Active | – | – | –
CCCc1cc(=O)oc2c1c1c(c3oc(C)c(C)c(=O)c32)C=CC(C)(C)O1 | – | – | Not Active | – | – | > 100
CCCc1cc(=O)oc2c3c(c4c(c12)OC(C)(C)C=C4)O[C@H](C)[C@@H](C)[C@@H]3O [CALANOLIDE A] | 0.27 | 0.32 | – | – | 85 | 23
CCCc1cc(=O)oc2c3c(c4c(c12)OC(C)(C)C=C4)OC(C)(C)CC3O (racemic) | – | – | Not Active | – | – | 11
CCCc1cc(=O)oc2c3c(c4c(c12)OC(C)(C)C=C4)O[C@H](C)[C@H](C)[C@H]3O (racemic) | > 100 | – | – | – | – | 20
CCCc1cc(=O)oc2c3c(c4c(c12)OC(C)(C)C=C4)O[C@H](C)[C@@H](C)[C@@H]3O (racemic) [CALANOLIDE A] | – | 0.97 | – | 0.49 | 47 | –
CCCc1cc(=O)oc2c3c(c4c(c12)OC(C)(C)C=C4)OC[C@H](C)[C@@H]3O (racemic) | 7.2 | 50 | – | – | 3.1 | 22
CCCc1cc(=O)oc2c3c(c4c(c12)OC(C)(C)C=C4)O[C@H](CC)[C@H](C)[C@@H]3O (racemic) | – | – | Not Active | – | – | 12
